Measurements of several laboratories.
Lines come from different studies, so protocols differ. pIC50: −log10 of the molar value.
Cell line: HepG2
Read-out: cell growth or viability

| SMILES | assay | setting | endpoint | value |
| --- | --- | --- | --- | --- |
| CCOC(=O)c1nn(-c2cccc(Cl)c2)/c(=N/N=C(\C)c2ccc(NC(=O)c3ccc(Cl)cc3)cc2)s1 | MTT | 0.625 µM | viability | 2.86% |
| COc1ccc(-c2cc(-c3ccc(Br)cc3)c3c(=O)n(C)c(=O)n(C)c3n2)cc1 | MTT | 48 h | pIC50 | 5.07 |
| O=C(Nc1ccccc1)Nc1ccc(Oc2nnc(-c3ccc(Cl)cc3)c3ccccc23)cc1 | MTT | 5 µM | cell death | 94.9% |
| COc1ccc(-c2cc(-c3ccc(OC)cc3)c3c(=O)n(C)c(=O)n(C)c3n2)cc1 | MTT | 48 h | pIC50 | 4.76 |
| CC(=NNC(=O)c1ccccc1O)c1ccc(Nc2nnc(-c3ccc(Cl)cc3)c3ccccc23)cc1 | MTT | 2.5 µM | cell death | 62.1% |
| Cc1ccc(-c2cc(-c3ccc(Cl)cc3)c3c(=O)n(C)c(=O)n(C)c3n2)cc1 | MTT | 48 h | pIC50 | 5.13 |
| CN(C)c1cc(NC(=O)c2ccccn2)c(O)c2c1C[C@H]1C[C@H]3[C@H](N(C)C)C(O)=C(C(N)=O)C(=O)[C@@]3(O)C(O)=C1C2=O | ATP luminescence | 72 h | IC50 | 187 µg/mL |
| CC(=NNC(=S)Nc1ccccc1)c1ccc(Nc2nnc(-c3ccc(Cl)cc3)c3ccccc23)cc1 | MTT | 0.625 µM, 24 h | viability | 79.5% |
| CC(=O)c1nn(-c2ccc(C)cc2)/c(=N/N=C(\C)c2ccc(NC(=O)c3ccccc3)cc2)s1 | MTT | 0.156 µM | viability | 28.5% |
| COc1ccc(-c2cc(-c3ccc(C)cc3)nc3c2c(=O)n(C)c(=O)n3C)cc1OC | MTT | 48 h | pIC50 | 4.49 |
| CC(=NNC(=O)COc1ccc2c(C)c(Cc3ccccc3)c(=O)oc2c1C)c1ccc(Br)cc1 | MTT | 6.3 µg/mL | viability | 50.6% |
| CC(=O)Nc1ccc(/C(C)=N/N=c2\sc(C(C)=O)nn2-c2ccc(C)cc2)cc1 | MTT | 10 µM | viability | 48.8% |
| CC(=NNC(=O)c1cccnc1)c1ccc(Nc2nnc(-c3ccc(Cl)cc3)c3ccccc23)cc1 | MTT | 0.625 µM, 24 h | viability | 49.9% |
| CCOC(=O)c1nn(-c2cccc(Cl)c2)/c(=N/N=C(\C)c2ccc(NC(=O)c3ccccc3)cc2)s1 | MTT | 0.312 µM | viability | 3.54% |
| CC(=NNC(=O)c1ccncc1)c1ccc(Nc2nnc(-c3ccc(Cl)cc3)c3ccccc23)cc1 | MTT | 78 nM | cell death | 3.16% |
| CC(=O)c1nn(-c2ccccc2Cl)/c(=N/N=C(\C)c2ccc(NC(=O)c3ccccc3)cc2)s1 | MTT | 1.25 µM | viability | 5.77% |
| CC(=O)Nc1ccc(Oc2nnc(-c3ccc(Cl)cc3)c3ccccc23)cc1 | MTT | 2.5 µM | cell death | 93.5% |
| Cc1ccc(-c2cc(-c3c(Cl)cccc3Cl)c3c(=O)[nH]c(=O)[nH]c3n2)cc1 | MTT | 48 h | pIC50 | 4.37 |
| C/C(=N\N=C1/NC(=O)/C(=C\c2ccc(F)cc2)S1)c1ccccn1 | SRB | 100 µg/mL, 48 h | inhibition | 57.6% |
